Measured values from ChEMBL document CHEMBL1153938, “Synthesis of hydroxypyrone- and hydroxythiopyrone-based matrix metalloproteinase inhibitors: developing a structure-activity relationship” (Bioorg Med Chem Lett, 2009).

Tests used:
[1] = molecular target: T1, 72 kDa type IV collagenase (Homo sapiens, UniProt P08253); assay: Inhibition of human MMP2 catalytic domain at 50 uM after 1 hr by fluorescent substrate assay
Method in brief: (§1)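 Single-concentration screen: each inhibitor tested at 50 µM against recombinant human MMP catalytic domain (MMP-1, MMP-2 or MMP-3) in a fluorescent substrate assay, with activity reported as percent inhibition.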
Target sequence in this assay (P08253 110-660 limits assumed): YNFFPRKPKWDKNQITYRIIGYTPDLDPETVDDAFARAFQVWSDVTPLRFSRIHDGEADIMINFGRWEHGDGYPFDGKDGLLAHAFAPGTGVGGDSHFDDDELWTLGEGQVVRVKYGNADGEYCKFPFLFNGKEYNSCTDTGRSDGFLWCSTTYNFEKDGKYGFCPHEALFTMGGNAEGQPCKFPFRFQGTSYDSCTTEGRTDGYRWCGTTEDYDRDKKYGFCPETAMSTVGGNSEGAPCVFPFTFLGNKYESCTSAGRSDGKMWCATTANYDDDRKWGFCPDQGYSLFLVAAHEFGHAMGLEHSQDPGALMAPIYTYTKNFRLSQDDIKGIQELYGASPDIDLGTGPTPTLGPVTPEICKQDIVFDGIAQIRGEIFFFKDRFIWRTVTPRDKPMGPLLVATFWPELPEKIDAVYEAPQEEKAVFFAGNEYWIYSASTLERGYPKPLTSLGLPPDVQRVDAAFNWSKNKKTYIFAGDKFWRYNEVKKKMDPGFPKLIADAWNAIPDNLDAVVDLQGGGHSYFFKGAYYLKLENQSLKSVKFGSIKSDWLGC

Stromelysin-1 [2] = molecular target: T2, Stromelysin-1 (Homo sapiens, UniProt P08254); assay: Inhibition of human MMP3 catalytic domain at 50 uM after 1 hr by fluorescent substrate assay; method in brief: as §1
T2 sequence (P08254 whole entry, the tested form may be a part): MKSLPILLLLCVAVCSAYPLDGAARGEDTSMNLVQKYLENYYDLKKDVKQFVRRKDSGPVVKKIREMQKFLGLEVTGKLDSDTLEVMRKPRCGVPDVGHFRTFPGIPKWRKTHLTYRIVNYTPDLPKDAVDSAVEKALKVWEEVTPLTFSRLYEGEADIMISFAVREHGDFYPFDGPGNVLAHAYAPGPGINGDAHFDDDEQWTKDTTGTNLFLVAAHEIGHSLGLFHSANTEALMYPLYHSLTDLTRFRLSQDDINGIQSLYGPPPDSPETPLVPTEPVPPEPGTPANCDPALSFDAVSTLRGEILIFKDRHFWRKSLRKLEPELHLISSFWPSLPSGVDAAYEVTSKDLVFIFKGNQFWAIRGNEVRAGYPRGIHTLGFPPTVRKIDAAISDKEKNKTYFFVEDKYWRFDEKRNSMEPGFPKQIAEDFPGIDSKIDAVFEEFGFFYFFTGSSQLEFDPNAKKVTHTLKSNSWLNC

[3] = molecular target: T3, Interstitial collagenase (Homo sapiens) (UniProt P03956); assay: Inhibition of human MMP1 catalytic domain at 50 uM after 1 hr by fluorescent substrate assay; method in brief: as §1
T3 sequence (whole entry): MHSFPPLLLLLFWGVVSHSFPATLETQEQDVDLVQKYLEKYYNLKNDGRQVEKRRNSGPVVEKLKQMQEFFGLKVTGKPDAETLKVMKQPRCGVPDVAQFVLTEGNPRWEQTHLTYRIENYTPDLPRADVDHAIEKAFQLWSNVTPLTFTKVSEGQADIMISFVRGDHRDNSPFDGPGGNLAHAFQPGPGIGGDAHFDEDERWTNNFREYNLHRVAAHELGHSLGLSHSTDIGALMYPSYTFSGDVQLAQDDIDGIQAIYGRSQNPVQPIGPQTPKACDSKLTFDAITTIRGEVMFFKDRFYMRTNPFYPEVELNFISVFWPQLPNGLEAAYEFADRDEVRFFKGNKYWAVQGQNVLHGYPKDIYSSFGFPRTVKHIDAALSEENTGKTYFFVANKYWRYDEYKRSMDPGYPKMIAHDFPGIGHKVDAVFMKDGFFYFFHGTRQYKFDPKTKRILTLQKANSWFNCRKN

Stromelysin-1 [4] = molecular target: T2, Stromelysin-1; assay: Inhibition of human MMP3 catalytic domain by fluorescent substrate assay
Method in brief: (§2)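 IC50 against human MMP catalytic domain (MMP-1, MMP-2 or MMP-3) from a fluorescent substrate assay. It was determined only for inhibitors showing relatively strong inhibition in the 50 µM screen.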

[5] = molecular target: T1, 72 kDa type IV collagenase; assay: Inhibition of human MMP2 catalytic domain by fluorescent substrate assay; method in brief: as §2
Target sequence in this assay (P08253 whole entry, the tested form may be a part): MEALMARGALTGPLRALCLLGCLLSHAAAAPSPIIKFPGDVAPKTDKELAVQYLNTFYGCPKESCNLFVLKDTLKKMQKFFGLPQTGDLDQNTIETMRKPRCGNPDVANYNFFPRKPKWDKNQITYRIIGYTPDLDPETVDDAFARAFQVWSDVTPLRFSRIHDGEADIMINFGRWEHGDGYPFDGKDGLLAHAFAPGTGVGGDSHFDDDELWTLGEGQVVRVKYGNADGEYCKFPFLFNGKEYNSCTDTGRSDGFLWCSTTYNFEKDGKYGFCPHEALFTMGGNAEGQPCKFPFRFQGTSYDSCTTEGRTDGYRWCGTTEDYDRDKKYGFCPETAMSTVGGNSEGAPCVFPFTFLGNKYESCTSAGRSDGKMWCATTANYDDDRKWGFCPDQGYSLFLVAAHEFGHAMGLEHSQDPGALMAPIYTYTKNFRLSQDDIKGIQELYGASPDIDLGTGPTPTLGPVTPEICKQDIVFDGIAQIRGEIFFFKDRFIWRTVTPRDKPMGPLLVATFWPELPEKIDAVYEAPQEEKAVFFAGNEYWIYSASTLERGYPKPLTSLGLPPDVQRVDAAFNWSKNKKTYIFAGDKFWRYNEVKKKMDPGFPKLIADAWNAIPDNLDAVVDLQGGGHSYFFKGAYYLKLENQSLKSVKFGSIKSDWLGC

Interstitial collagenase = molecular target: T4, Interstitial collagenase (Homo sapiens, UniProt P03956); assay: Inhibition of human MMP1 catalytic domain by fluorescent substrate assay; method in brief: as §2
T4 sequence (P03956 whole entry): T3 sequence (whole entry)

How did the inhibition [1] turn out when `COc1ccc(CNC(=O)c2cc(=S)c(O)co2)cc1` was run?
Its inhibition is 85%.

And the inhibition (Stromelysin-1 [2])?
Its inhibition is 91%.

And the inhibition [3]?
Its inhibition is 31%.

What about the IC50 (Stromelysin-1 [4]) of the same compound?
The IC50 was 13.9 µM.

Which IC50 (Stromelysin-1 [4]) does the source give for `Cc1cc(=S)c(O)c(C(=O)NCc2ccc(-c3ccccc3)cc2)o1` here?
Its IC50 is 5.6 µM.

`COc1ccc(CNC(=O)c2cc(=O)c(O)co2)cc1` was tested. Which inhibition [1] did it give?
Its inhibition is 11%.

And the inhibition (Stromelysin-1 [2])?
The inhibition was 22%.

What about the inhibition [3] of the same compound?
The inhibition was 16%.

Which results are given for `Cc1occ(O)c(=O)c1C(=O)NCc1ccc(-c2ccccc2)cc1`?
inhibition [1]: 21%; inhibition (Stromelysin-1 [2]): 28%; inhibition [3]: 15%

How did the inhibition [1] turn out when `Cc1cc(=O)c(O)c(COCc2ccc(-c3ccccc3)cc2)o1` was run?
The inhibition was 15%.

And the inhibition (Stromelysin-1 [2])?
Its inhibition is 26%.

What about the inhibition [3] of the same compound?
Its inhibition is 21%.

With `Cc1cc(=O)c(O)c(C(=O)NCc2ccc(O)cc2)o1` as the compound, how does the inhibition [1] read?
The inhibition was 25%.

What about the inhibition (Stromelysin-1 [2]) of the same compound?
Its inhibition is 94%.

And the inhibition [3]?
The inhibition was 66%.

And the IC50 (Stromelysin-1 [4])?
Its IC50 is 3.7 µM.

What does the source list for `COc1ccc(CNC(=O)c2c(C)occ(O)c2=O)cc1`?
inhibition [1]: 33%; inhibition (Stromelysin-1 [2]): 18%; inhibition [3]: 15%

Which results are given for `COc1ccc(CNC(=O)c2c(C)occ(O)c2=S)cc1`?
IC50 [5]: 30 µM; inhibition [1]: 69%; inhibition (Stromelysin-1 [2]): 36%; inhibition [3]: 49%

`CCOC(=O)c1c(C)oc(CNCc2ccc(-c3ccccc3)cc2)c(O)c1=O` was tested. Which inhibition [1] did it give?
Its inhibition is 18%.

And the inhibition (Stromelysin-1 [2])?
Its inhibition is under 1%.

And the inhibition [3]?
The inhibition was 13%.

`COc1ccc(CNC(=O)c2c(C)oc(CO)c(O)c2=O)cc1` was tested. Which inhibition [1] did it give?
Its inhibition is 24%.

And the inhibition (Stromelysin-1 [2])?
Its inhibition is 32%.

And the inhibition [3]?
The inhibition was 18%.

Which results are given for `O=C(NCc1ccc(-c2ccccc2)cc1)c1cc(=O)c(O)co1`?
inhibition [1]: 14%; inhibition (Stromelysin-1 [2]): 44%; inhibition [3]: 12%

What does the source list for `O=C(NCc1ccc(-c2ccccc2)cc1)c1cc(=S)c(O)co1`?
IC50 (Interstitial collagenase): 44 µM; IC50 [5]: 14.4 µM; inhibition [1]: 98%; inhibition (Stromelysin-1 [2]): 91%; inhibition [3]: 62%; IC50 (Stromelysin-1 [4]): 13.3 µM

With `COc1ccc(CNC(=O)c2oc(C)cc(=S)c2O)cc1` as the compound, how does the IC50 (Interstitial collagenase) read?
The IC50 was 30 µM.

What about the IC50 [5] of the same compound?
The IC50 was 19 µM.

What about the inhibition [1] of the same compound?
The inhibition was 94%.

And the inhibition (Stromelysin-1 [2])?
The inhibition was 97%.

What about the inhibition [3] of the same compound?
The inhibition was 70%.

What about the IC50 (Stromelysin-1 [4]) of the same compound?
The IC50 was 16.4 µM.

With `Cc1occ(O)c(=O)c1C(=O)NCc1ccc(O)cc1` as the compound, how does the inhibition [1] read?
The inhibition was 24%.

What about the inhibition (Stromelysin-1 [2]) of the same compound?
The inhibition was 32%.

And the inhibition [3]?
Its inhibition is 17%.

Which results are given for `Cc1cc(=O)c(O)c(CNCc2ccc(-c3ccccc3)cc2)o1`?
IC50 [5]: 37.7 µM; inhibition [1]: 63%; inhibition (Stromelysin-1 [2]): 4%; inhibition [3]: 6%

How did the IC50 (Interstitial collagenase) turn out when `Cc1cc(=O)c(O)c(C(=O)NCc2ccc(-c3ccccc3)cc2)o1` was run?
The IC50 was over 50 µM.

With `Cc1occ(O)c(=S)c1C(=O)NCc1ccc(-c2ccccc2)cc1` as the compound, how does the IC50 [5] read?
The IC50 was 23 µM.

And the inhibition [1]?
The inhibition was 94%.

And the inhibition (Stromelysin-1 [2])?
Its inhibition is 45%.

And the inhibition [3]?
The inhibition was 52%.

Which inhibition [1] does the source give for `COc1ccc(CNC(=O)c2oc(C)cc(=O)c2O)cc1` here?
Its inhibition is 26%.

What about the inhibition (Stromelysin-1 [2]) of the same compound?
Its inhibition is 93%.

What about the inhibition [3] of the same compound?
The inhibition was 29%.
